Arbovirus anti = antivirals against arbovirus infection; inhibition, % at 10 µM; AID 1251; arbovirus infection cell-based antiviral screen; 200,000 tested, 0.37% active; in the data active = inhibition above about 30%
Mcl1-Bid inh = Mcl-1/Bid interaction inhibition; Q07820; TR-FRET Mcl-1/Bid-Dy647 peptide binding, 1536-well; inhibition, % at 21.7 µM; 220,000 tested, 0.97% active; AID 1021;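 active = compounds that cut the binding signal by more than half at the single screening dose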;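 also: His-tagged Mcl-1 with europium anti-His antibody binding Bid BH3 peptide; 0% = Mcl-1 plus peptide wells and 100% = peptide-only wells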
Target sequence (Q07820 whole entry, looked up): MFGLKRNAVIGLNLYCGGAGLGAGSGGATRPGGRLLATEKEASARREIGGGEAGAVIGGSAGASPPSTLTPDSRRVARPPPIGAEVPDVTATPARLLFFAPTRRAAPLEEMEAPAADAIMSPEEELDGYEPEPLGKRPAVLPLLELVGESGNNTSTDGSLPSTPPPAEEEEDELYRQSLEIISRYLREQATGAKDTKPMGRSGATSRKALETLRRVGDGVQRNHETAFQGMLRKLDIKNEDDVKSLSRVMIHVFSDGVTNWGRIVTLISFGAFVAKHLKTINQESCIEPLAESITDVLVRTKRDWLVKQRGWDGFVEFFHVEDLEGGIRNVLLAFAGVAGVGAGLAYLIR
m-calpain inh = inhibitors of pig calpain II | purified calpain II, fluorogenic peptide substrate, 30 min | inhibition, % at 16 µM | 220,000 tested, 0.37% active | AID 1236;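 active = inhibition above about 50%, limit read from the data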
Calb biofilm kill = mixture kills Candida albicans biofilm cells | C. albicans biofilm persisters + clotrimazole, fluorescence viability; primary screen in compound mixtures of four per well | inhibition, % at 7.6 µM | 120,000 tested, 0.02% active | AID 1242;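 active = inhibition above 30.3% in the primary screen of four-compound pools, then above 30% when the compound was retested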;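 also: compounds exposed to preformed 24 h biofilms for 48 h; 0% = untreated biofilm control and 100% = clotrimazole plus chlorhexidine kill blank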
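Test system: C. albicans CAF4-2 wild-type biofilms; buffer or medium: RPMI/MOPS medium, pH 7.0; schedule: 24 h biofilm formation, then 48 h compound exposure, 37 °C; detection: Alamar Blue fluorescence; measure: percent inhibition of biofilm viability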
Bim-Mcl-1 = human Bim-Mcl-1 interaction inhibition; Q07820; Bead-based flow cytometry, Bim peptide-Mcl-1 binding; inhibition, % at 10 µM; 190,000 tested, 0.1% active; AID 1009; in the data active = inhibition above about 40%;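 also: 0% = no compound tracer wells and 100% = peptide blocker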
Mcl1-Noxa inh = Mcl-1/Noxa interaction inhibition; Q07820; TR-FRET Mcl-1/Noxa peptide binding, 2 h; inhibition, % at 21.7 µM; 220,000 tested, 1.5% active;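 active = compounds that cut the protein-peptide binding signal by more than 50% relative to plate controls in a single-dose test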;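 also: His-tagged Mcl-1 with rhodamine Noxa BH3 peptide and terbium anti-His antibody; 0% = Mcl-1 plus Noxa peptide wells and 100% = peptide-only wells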
* hit, by the source's call; i = inactive; nt = no result shown. Sampled rows, rich in hits. Any-hit rate of the full collection: about 2.8%.

SMILES	Arbovirus anti	Mcl1-Bid inh	m-calpain inh	Calb biofilm kill	Bim-Mcl-1	Mcl1-Noxa inh
CCOc1ccc(N2C(=O)CCC2=O)cc1	3	-22	-5	nt	3	6
CC(C)(C)c1ccc(CNc2ccc([N+](=O)[O-])cn2)cc1	21	3	79*	14	-4	18
C=C(C(=O)c1ccccc1)C(C(=C)C(=O)c1ccccc1)c1ccc(OC)cc1	nt	69*	16	4	nt	7
c1ccc2oc(-c3csc(NCC4CCCO4)n3)cc2c1 (stereo not drawn)	4	-44	18	-17	0	9
C/C(=N\NC(=O)Cn1cc([N+](=O)[O-])cn1)c1ccco1	nt	-13	-21	18	nt	-13
Cc1cccc(NC(=O)Cn2c(O)c(N=NC(=O)c3ccccc3O)c3ccccc32)c1	-2	66*	-67	8	-1	66*
O=C(Nc1ccc(F)cc1)N1CCCN(c2ccc(C(F)(F)F)cn2)CC1	nt	83*	6	0	nt	31
CN(C)S(=O)(=O)c1cccc(C(=O)OCC(=O)c2ccc3c(c2)NC(=O)CO3)c1	-7	-12	7	nt	89*	7
COCCCN1C(=O)C(=O)/C(=C(/O)c2ccc(OC)cc2)C1c1cccc(OC)c1 (stereo not drawn)	-3	-17	24	nt	3	64*
CC(=O)Nc1ccc(C2=NNC(=Nc3cccc(S(=O)(=O)N(C)C)c3)SC2)cc1	-17	-18	-102	12	0	96*
CC(C)Oc1ccc(Cc2cnc(=S)[nH]c2N)cc1	-9	-52	11	14	-4	7
CC(C)CCOc1ccc(/C=C2\CCn3c2nc2cc(C(=O)O)ccc2c3=O)cc1	38*	-22	-70	0	0	78*
CC(=O)c1c(C(C)=O)c(C)n(C(c2ccccc2)c2ccccc2)c1C	-2	-25	51*	12	-1	11
Cc1ccc2c(c1)N(CCC(=O)NCCN1CCOCC1)C(=O)CO2	2	-7	4	nt	-3	52*
O=c1[nH]c2c(s1)C(c1ccc(O)cc1)C1C3CCC(C3)C1S2 (stereo not drawn)	5	48	9	nt	0	54*
Cc1ccc(NC(=O)CN2C(=O)S/C(=C/c3ccc(-c4cc(C(=O)O)ccc4C)o3)C2=O)cc1C	-35	94*	-57	nt	4	84*
CC(=O)Nc1cccc(/C(C)=N/NS(=O)(=O)c2ccccc2)c1	-5	-28	-6	10	2	8
CC1CCN(CCC(=O)N/N=C/c2ccc([N+](=O)[O-])cc2)CC1	2	-18	6	5	0	5
O=C(c1cccs1)N1CCC(N2CCN(c3ccccc3)CC2)CC1	-1	-29	-56	nt	-1	5
Cc1ccc(-c2cn(-c3ccccc3)c(SCC(N)=O)n2)cc1C	10	87*	0	10	-7	17
CC(=O)Nc1ccc(S(=O)(=O)NC2(C(F)(F)F)C(=O)Nc3c2c(=O)[nH]c(=O)n3Cc2ccco2)cc1 (stereo not drawn)	4	-39	13	10	-7	56*
Cc1cccc(OCc2nc(-c3cccnc3)no2)c1	-9	-16	-9	8	-3	8
COCCn1nnnc1CN(Cc1ccco1)Cc1cc2cc3c(cc2[nH]c1=O)OCO3	13	-1	-137	nt	43*	-11
COc1cccc(OC)c1OCCCCn1cnc2ccccc2c1=O	-1	51*	-5	10	-3	3
COc1ccc(NC(=O)c2c3c(nc4ccccc24)CCC3)cc1S(=O)(=O)N1CCOCC1	6	-99	-74	2	-1	67*
SMILES	Arbovirus anti	Mcl1-Bid inh	m-calpain inh	Calb biofilm kill	Bim-Mcl-1	Mcl1-Noxa inh
COc1ccc(NC(=O)c2cc3cccc(OC)c3oc2=Nc2ccc(C(=O)O)cc2)cc1OC	31*	-51	2	5	-2	77*
Cc1ccc(C)c(N2CCN(C(=O)CSc3ccsc3[N+](=O)[O-])CC2)c1	4	-35	-78	16	-5	28
CCc1cc2c(N=Nc3c(O)[nH]c4ccccc34)ncnc2s1	7	10	-19	14	0	15
COc1ccc(NC(=O)C2CC(=O)N=C(N)S2)cc1 (stereo not drawn)	1	0	-40	21	4	-7
CCN1CCCc2cc(CN(CCN3CCOCC3)C(=S)Nc3ccc(OC)c(Cl)c3)ccc21	-10	-38	-4	15	0	-4
Cc1ccc(C(=O)CN(C(=O)c2ccc(Cl)c(Cl)c2)N2C(=O)C3C4C=CC(C4)C3C2=O)cc1 (stereo not drawn)	1	80*	15	nt	-3	nt
O=c1cc(N2CCCCC2)c(-c2ccccc2)nn1Cc1ccc(Cl)cc1Cl	-47	-21	54*	nt	0	-15
COc1cc2c(cc1OC)CN(CC(=O)Nc1ccc(C#N)cc1)CC2	0	98*	-35	nt	5	6
COc1ccccc1C1=NOC(Cn2c(NCCOCCO)nc3c2c(=O)n(C)c(=O)n3C)C1 (stereo not drawn)	nt	-87	7	24	nt	15
CCOC(=O)c1cn(CC)c2ccc(S(=O)(=O)N3CC(C)CC(C)C3)cc2c1=O (stereo not drawn)	-2	54*	5	nt	0	8
O=c1[nH]c(SCc2ccccc2[N+](=O)[O-])nc2nc[nH]c12	nt	-29	10	9	nt	-32
Cc1ccc(NC(=O)CN2C(=O)N/C(=C\c3cccn3-c3cccc(C(=O)O)c3)C2=O)cc1	7	-78	-28	2	0	63*
COc1ccc(/C=C/c2nc3ccccc3n2Cc2ccc(OC)c(OC)c2)cc1	-16	-22	-28	10	0	7
COc1ccccc1-c1nnc(SCC(=O)NCc2c(C)c(Cl)cc(C(C)C)c2O)o1	-46	-22	51*	nt	-3	-2
CCC(C)NCCCOc1c(C)cc(C)cc1Br (stereo not drawn)	-15	26	15	14	0	119*
COc1ccc(NC(=O)c2ccc(=O)oc2)cc1	6	-40	52*	nt	0	-2
O=c1c(Cl)c(N2CCN(c3ccc(F)cc3)CC2)cnn1C12CC3CC(CC(C3)C1)C2	37*	-56	48	6	-4	10
Cc1ccccc1OCCCC(=O)Nc1nncs1	-23	-2	-11	0	-3	7
CN1CCN(S(=O)(=O)c2cccc(C(=O)NCc3ccc(Cl)cc3)c2)CC1	23	-2	31	9	1	13
COc1ccc(/C=C2\SC(=S)NC2=O)cc1OS(=O)(=O)c1ccc(NC(C)=O)cc1	11	-3	-64	22	-11	34
Clc1ccc(CSc2ccc(-c3cccnc3)nn2)cc1	-34	9	28	9	0	6
CSc1cccc(NC(=O)CSc2ccc(C)cc2)c1	5	4	5	nt	-6	21
O=C(Nc1nccs1)c1ccc(-c2ccc([N+](=O)[O-])cc2)o1	-14	26	-101	14	1	66*
C=C(C)C(=O)Nc1cccc(C2=NOC3(C2)C[C@@H](C(N)=O)N(C(=O)CC(c2ccccc2)c2ccccc2)C3)c1 (stereo partly drawn)	nt	-56	-46	14	nt	56*
COc1ccc(C=O)cc1Oc1nc(Cl)ncc1F	-6	1	-8	-2	1	-3
O=C1CCC([N+](=O)[O-])C(c2cccc(Br)c2)N1 (stereo not drawn)	-2	-27	1	6	-6	-14
